# HEK293 NFkB inh: inhibitors of the PMA/ionomycin-induced NF-kB reporter in HEK293 cells; HEK-293 NF-kB luciferase reporter, luminescence; inhibition, % at 3 µM; actives 0.21% (n = 62,000);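 active means inhibition above the mean of all tested compounds plus 3 SD, cut at about 40% in these data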;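 further: 0% = stimulated DMSO wells and 100% = 10 µM reference inhibitor 5653914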
#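 System – HEK-293 cells with stable firefly luciferase reporter driven by four HIV NF-kB elements · Doses – one dose, 3 µM · Schedule – 1 h compound pre-incubation, 16 h PMA/ionomycin at 37 °C · Technique – luminescence from luciferase substrate reagent · Measure – percent inhibition normalized per plate to DMSO and reference-inhibitor controls · Replicates – tested once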
# D1 mod: allosterically modulates the human D1 dopamine receptor. HEK293 D1, CRE-luciferase, dopamine EC30 potentiation; actives deviate in either direction. B-score at 10 µM. actives 5.9% (n = 58,000). AID 641;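 active means luminescence count or its row- and column-corrected plate score outside the 99.7% band of the plate's sample wells, on either side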
# AP ELISA ortho: alternative pathway complement inhibition, orthogonal assay | Human serum alternative complement pathway, LPS-coated ELISA, C3 deposition; tested in compound mixtures | inhibition, % at 5 µM | actives 0.08% (n = 62,000);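 active means inhibition above 30% in each of the two pooled mixtures holding the compound, so the lower value exceeds 30%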;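 further: 0% = serum in Mg-EGTA without compound and 100% = EDTA serum blank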
#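 Test system – human serum alternative complement pathway, C3 deposition on LPS-coated wells · Buffer or medium – diluted human serum in Mg2+-EGTA GVB++ · Compound dosing – 5 µM each compound, pools of ten, 50 µM per pool · Schedule – 1 h serum-compound exposure at 37 °C · Measured by – Anti-C3 ELISA, OD 450 nm · Read-out basis – percent inhibition of C3 deposition onto LPS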
# E coli RNAP: blocks E. coli RNA polymerase transcription. fluorescence transcription assay. actives 0.2% (n = 62,000). inhibition, %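 (tested at 10 µM)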; in the data active means inhibition above about 20%;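 further: 0% = enzyme without compound and 100% = no enzyme blank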
# Target sequence (P0A8V2 whole entry, looked up): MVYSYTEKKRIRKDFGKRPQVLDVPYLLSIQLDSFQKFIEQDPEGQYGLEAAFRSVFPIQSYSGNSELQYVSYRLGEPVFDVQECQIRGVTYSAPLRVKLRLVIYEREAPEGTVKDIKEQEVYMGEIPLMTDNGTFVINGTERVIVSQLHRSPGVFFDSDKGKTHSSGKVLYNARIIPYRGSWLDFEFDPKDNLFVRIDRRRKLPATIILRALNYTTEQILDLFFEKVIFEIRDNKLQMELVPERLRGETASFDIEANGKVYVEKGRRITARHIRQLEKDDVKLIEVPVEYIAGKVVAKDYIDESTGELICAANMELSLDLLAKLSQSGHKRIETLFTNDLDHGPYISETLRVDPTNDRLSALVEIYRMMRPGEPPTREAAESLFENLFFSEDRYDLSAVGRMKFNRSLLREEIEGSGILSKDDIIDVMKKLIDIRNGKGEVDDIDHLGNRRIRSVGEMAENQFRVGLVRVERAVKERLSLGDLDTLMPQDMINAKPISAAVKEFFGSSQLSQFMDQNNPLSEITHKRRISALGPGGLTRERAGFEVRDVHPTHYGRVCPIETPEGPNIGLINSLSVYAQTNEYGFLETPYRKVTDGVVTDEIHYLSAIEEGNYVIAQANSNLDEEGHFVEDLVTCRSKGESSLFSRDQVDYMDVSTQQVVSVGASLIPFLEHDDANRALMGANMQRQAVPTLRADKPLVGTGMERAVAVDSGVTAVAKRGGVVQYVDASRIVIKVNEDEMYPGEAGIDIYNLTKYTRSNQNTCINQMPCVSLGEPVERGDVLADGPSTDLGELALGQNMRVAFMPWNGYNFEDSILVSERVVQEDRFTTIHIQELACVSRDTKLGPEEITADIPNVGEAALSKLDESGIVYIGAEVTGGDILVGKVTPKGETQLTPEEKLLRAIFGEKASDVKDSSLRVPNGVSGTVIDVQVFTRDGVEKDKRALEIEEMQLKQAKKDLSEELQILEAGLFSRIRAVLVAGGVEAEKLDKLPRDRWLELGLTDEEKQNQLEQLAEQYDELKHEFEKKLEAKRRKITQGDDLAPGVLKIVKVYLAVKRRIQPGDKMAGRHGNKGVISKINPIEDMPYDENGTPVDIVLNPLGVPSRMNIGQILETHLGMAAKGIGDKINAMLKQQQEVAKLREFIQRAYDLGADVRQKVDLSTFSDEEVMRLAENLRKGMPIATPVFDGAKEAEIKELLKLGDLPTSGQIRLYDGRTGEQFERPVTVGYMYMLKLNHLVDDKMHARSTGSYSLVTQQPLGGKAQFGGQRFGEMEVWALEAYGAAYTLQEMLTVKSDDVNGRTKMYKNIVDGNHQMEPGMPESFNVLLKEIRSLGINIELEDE
# hDAT+cocaine: changed human dopamine transporter uptake under cocaine IC80; Q01959; LLC-PK1 hDAT cells, [14C]-dopamine uptake with cocaine IC80; actives deviate in either direction; B-score at 10 µM; actives 1.3% (n = 110,000); AID 449768;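 active means Z score or B-score, a plate-position-corrected score, falls beyond the plate's 99.7% confidence bounds, in either direction; inactive means both scores lie inside the 99.7% bounds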;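 further: scored against the spread of the other compound wells on the same plate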
# The depositor's hits bear a star; / = no result given. Shown is part of a subset that was picked to be rich in hits.
SMILES,HEK293 NFkB inh,D1 mod,AP ELISA ortho,E coli RNAP,hDAT+cocaine
O=C(CSc1nnc(-c2cccs2)n1-c1cccc(Cl)c1)c1cccc2c1OCCO2,/,/,/,/,0.453
NS(=O)(=O)c1cc2c(cc1Cl)NC=NS2(=O)=O,/,-0.282,12.1,6.4,0.86
O=C(Cn1c(=O)c2c(ncn2C2CCCC2)n(Cc2ccccc2)c1=O)N1CCc2ccccc21,-1.1,-4.79*,8.8,3.9,1.02
N[C@@H](CO)c1nnc([C@H](CCC(=O)O)NC(=O)C2CCNCC2)o1,/,/,/,/,0.0239
O=C(NS(=O)(=O)c1ccc2c(c1)OCCO2)c1ccccc1,2.7,-0.0843,-2.1,8.5,0.8
CCc1nc(SCC(=O)NCCc2ccc(OC)c(OC)c2)c2c(=O)n(C)c(=O)n(C)c2n1,6.3,-0.0358,5.8,4.7,0.16
CC[n+]1c(P(=O)([O-])c2ccccc2)[nH]c2ccccc21,/,/,/,/,-0.77
Cc1ccc(-n2c(SCc3ccc(C#N)cc3)nnc2-c2ccccn2)cc1,4.7,-4*,-3.6,-3.9,-7.73*
COc1cc(-c2nnc(-c3cccs3)o2)cc(OC)c1OC,-9.8,0.049,-7.2,11.4,-0.0671
CCOC(=O)N1CCC(NS(=O)(=O)c2cc(Br)cc3c2N(C(=O)CC)CC3)CC1,24.7,0.401,1.5,5.6,/
CCOc1nc(C)ccc1-c1noc(CC)n1,/,/,/,/,0.594
Cn1c(=O)c(=O)n(C)c2cc(S(=O)(=O)Nc3ccc4c(c3)OCCO4)ccc21,6.4,-5.71*,10.4,0.4,-0.0384
c1ccc(CC2CCN(c3nc(N4CCOCC4)nc(N4CCOCC4)n3)CC2)cc1,1.0,-0.291,25.8,0.1,/
Clc1ccc(Cn2ncc3c(N4CCOCC4)ncnc32)cc1,4.0,-0.295,24.7,6.4,0.354
COc1cccc(NC(=O)CCSc2nnc3scc(-c4ccccc4)n23)c1,12.7,4.38*,1.3,3.7,/
Cc1noc(C)c1S(=O)(=O)Nc1ccc(C(=O)N2CCN(c3ccc(Cl)cc3)CC2)cc1,25.0,-3.69*,-10.6,-5.2,/
Cc1ccc(S(=O)(=O)NCCNC(=O)N2CCOCC2)cc1,14.2,0.212,4.5,0.7,1.49
COc1ccc(C(=O)Nn2cc3c(c2-c2ccccc2)c(=O)n(C)c(=O)n3C)cc1,10.5,0.602,14.7,3.0,-0.782
CCN(c1cccc(C)c1)S(=O)(=O)c1ccc2c3c(cccc13)C(=O)N2,/,/,/,/,0.989
Cn1c(=O)cc(OCC(=O)NCCCN2CCN(c3ccccc3F)CC2)c2ccccc21,1.1,0.559,2.2,-3.7,-0.42
COC(=O)C1=C(COc2ccccc2)NC(=O)NC1c1ccc2ccccc2c1 (stereo unspecified),/,/,/,/,0.437
COc1ccc(-c2oc3ccc(N4CCOCC4)cc3c2C#CC2(O)CCCCC2)cc1,/,/,/,/,-0.104
O=C(NCCCN1CCOCC1)NC12CC3CC(CC(C3)C1)C2,-0.6,-0.652,11.7,63.9*,-0.177
O=C(Nc1ccc2c(c1)OCO2)c1cccc2c1C(=O)N(Cc1cccnc1)C2,14.9,3.66,13.1,8.8,0.448
CCCc1nnc(NC(=O)c2ccncc2)s1,5.9,-0.426,8.9,6.5,-0.941
SMILES,HEK293 NFkB inh,D1 mod,AP ELISA ortho,E coli RNAP,hDAT+cocaine
Clc1ccc2nc(N3CCCCC3)[nH]c2c1,-39.6,-4.95*,5.9,5.2,1.65
CC(=O)c1cc2c(cc1NS(=O)(=O)c1ccc3c(c1)OCCO3)OCO2,19.3,4.09*,14.3,-4.1,0.112
O=C(Nc1ccon1)c1cc2ccccc2oc1=O,/,/,/,/,-0.00796
Cc1cc(C)n2cc(CSc3nnc(-c4ccccc4)o3)nc2n1,10.2,1.09,20.5,1.7,0.523
O=C(Cn1c(=O)c2c(ncn2Cc2ccccc2)n(Cc2ccccc2)c1=O)N1CCc2ccccc21,/,/,/,/,0.708
Cc1nc2oc3c(NCc4ccccn4)ncnc3c2c2c1COC(C)(C)C2,7.5,11.7*,9.5,5.2,1.05
O=C(c1ccco1)N1CCN(C(=O)c2cc(-c3ccncc3)nc3ccc(Br)cc23)CC1,24.0,-2.74,3.7,6.8,-2.68*
CC(C)OC(=O)c1c(N)sc2c1CCCC2,15.0,11.1*,26.7,-10.4,/
O=C(Nc1ccc2c(c1)OCO2)c1ccc2nc[nH]c2c1,/,/,/,/,-1.86*
Cc1nc2ccccc2c2oc(C(=O)N3CCc4ccccc43)cc12,16.8,0.0932,23.3,6.0,0.0589
CN(C)CCSc1nc(-c2ccccc2)nc2c1COC(C)(C)C2,/,/,/,/,3.04*
Cc1ccc(S(=O)(=O)N2CCCN(S(=O)(=O)c3ccc4ccccc4c3)CC2)cc1,/,/,/,/,-1.42
CCN(CC)CCNC(=O)c1nn(-c2ccc(C)cc2)c(=O)c2c1c1ccccc1n2C,14.7,0.13,12.0,5.9,1.33
Cc1ccc(-c2cc3nc(C)cc(NCc4ccco4)n3n2)cc1,-23.3,-1.92,1.1,-1.1,-3.94*
CC(C)c1nc2oc3c(NCc4ccccn4)ncnc3c2c2c1COC(C)(C)C2,7.5,8.71*,5.2,9.2,/
CC1CN(C2CCN(S(=O)(=O)c3ccc(F)cc3)CC2)CC(C)O1 (stereo unspecified),/,/,/,/,0.246
CCCCOC(=O)Nc1cc(C(=O)OC)ccc1C(=O)OC,20.7,-7*,13.0,1.6,1.74
CCOC(=O)c1c(C)n(C)c2ccc(OCC(O)Cn3nc(C)c(Br)c3C)cc12 (stereo unspecified),8.4,0.0927,/,/,-8.53*
O=C(c1cc2ccccc2oc1=O)N1CCN(c2ncccn2)CC1,/,/,/,/,2.88*
Fc1ccc2c(Cl)c(-c3nnc(-c4cccs4)o3)sc2c1,-37.8,-6.36*,3.0,-0.2,-0.0924
COc1ccc(C(=O)c2c[nH]c3ccccc23)cc1,/,-2.18*,2.7,/,0.33
COc1ccc(S(=O)(=O)N2CCOCC2)cc1C(C)C,2.4,1.11,9.5,9.8,-0.185
O=CN1CCN(C(=O)c2ccccc2F)CC1,4.3,-3.2*,-1.0,8.3,0.0466
CCc1ccccc1NC(=O)CSc1nnc(-c2ccco2)n1N,6.3,-1.39,14.2,5.7,-0.664
COc1nc(Nc2nc3ccccc3c(=O)[nH]2)nc2ccc(C)cc12,29.8,-2.68*,0.0,6.0,/
SMILES,HEK293 NFkB inh,D1 mod,AP ELISA ortho,E coli RNAP,hDAT+cocaine
Cc1ccc(-c2nc3cc(NC(=O)C(C)C)ccc3o2)cc1C,-63.9,-2.96*,4.4,-0.6,-0.453
O=C(NC1CCCCC1)C(c1ccco1)N(Cc1cccnc1)C(=O)C1COc2ccccc2O1 (stereo unspecified),17.4,-0.427,-2.5,-1.1,1.03
CC1CCC2(CC1)NC(=O)c1ccccc1O2 (stereo unspecified),3.7,-2.42*,13.9,5.8,0.352
CCOC(=O)Cc1c(C)nc2c(-c3cccc(Br)c3)c[nH]n2c1=O,11.6,0.169,1.3,-1.4,0.99
Clc1ccc(-c2nnc(-c3ccccc3)c(N3CCSCC3)n2)cc1,/,/,/,/,1.41
COC(=O)c1cc2c(C)c(C)c3ccccn3c-2c1C(=O)OC,/,/,/,/,-9.15*
COc1cccc(/C=N/n2c(N)nc3ccccc32)c1OC,/,/,/,/,0.0179
CCCOC(=O)c1ccc(-n2nnnc2SCC(=O)N2CCCCC2)cc1,26.1,-3.65*,10.7,11.1,-0.079
COc1cccc(CNc2cc(CSc3ccc(Cl)cc3)nc(C)n2)c1,/,/,/,/,0.593

# Bioassay records (PubChem BioAssay)
